According to ChEMBL document CHEMBL1124898, “Novel agents effective against solid tumors: the diarylsulfonylureas. Synthesis, activities, and analysis of quantitative structure-activity relationships” (J Med Chem, 1990):
≈ marks a conversion by molar mass, not a printed value.

Tests used:
CCRF-CEM = assay: Concentration required to inhibit growth of CCRF-CEM cells in culture for 72 hr to 50% of control growth; format: functional, cell-based; conditions: Homo sapiens
[1] = Antitumor activity in vivo against the 6C3HED lymphosarcoma, dosed for 8 days at 300 mg/kg; conditions: Mus musculus, 192 h
[2] = Antitumor activity in vivo against the 6C3HED lymphosarcoma dosed for 8 days at 150 mg/kg; conditions: Mus musculus, 192 h
Rattus norvegicus [3] = assay: Hypoglycemic activity expressed as (Maximum reduction in blood glucose in mg/dL relative to predosing glucose level)/(time in hours at which maximum reduction occurred); format: functional
Procedure, shortened: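 Fed male Sprague-Dawley rats (175–200 g), four per compound, received a single oral gavage dose of 200 mg/kg suspended in 5% acacia. Tail blood was sampled before dosing and at 1, 2, 3 and 5 h, and glucose was measured by glucose oxidase/peroxidase colorimetry. Each rat served as its own control. Value = maximum fall from predose glucose (mg/dL) divided by the hour at which that maximum occurred.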

[4] = Antitumor activity in vivo against the 6C3HED lymphosarcoma dosed for 10 days at 150 mg/kg; format: functional; conditions: Mus musculus, 192 h, in the assay text read “dosed for 8 days” for “dosed for 10 days”
Procedure, shortened: (§1)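 Tumor fragments (about 1–2 mm) implanted sc via trochar into a subaxillary site of syngeneic mice (C3H, C57BL/6, Balb/C or DBA/2) or Holtz rats. Groups were 7–10 randomized animals. Compound was suspended in 2.5% Emulphor in 0.9% saline and given orally by gavage or ip, usually from the day after implantation. Tumor volume versus untreated controls was measured one day after the final dose and reported as % inhibition. Scoring bands: +++ 95–100%, ++ 80–94%.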

[5] = Antitumor activity in vivo against the 6C3HED lymphosarcoma dosed for 8 days at 100 mg/kg; conditions: Mus musculus, 192 h
B16 [6] = assay: Antitumor activity in vivo expressed as percent of inhibition in B-16-melanoma […] cell line; format: functional, Mus musculus; procedure, shortened: as §1
Colon 26 [7] = assay: Antitumor activity in vivo expressed as percent of inhibition in C-26-colon carcinoma cell line; format: functional, Mus musculus; procedure, shortened: as §1
X5563 [8] = assay: Antitumor activity in vivo expressed as percent of inhibition in X5563-plasma cell myeloma cell line; format: functional, Mus musculus; procedure, shortened: as §1
P388 [9] = assay: Antitumor activity in vivo and the activity was determined as percent increase in life span determined against P388-lymphocytic leukemia tumor cell lines; format: functional, Mus musculus
Procedure, shortened: (§2)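 The ascites tumor inoculum of 1 × 10^6 cells was given ip to DBA/2 mice, and treatment started the next day. Compound was suspended in 2.5% Emulphor in 0.9% saline. Groups had 7–10 animals. %ILS = (MDD treated − MDD control)/MDD control × 100. Deaths before the control median day of death were counted as toxic. Values are optimal from at least two experiments.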

[10] = test system: Lewis lung carcinoma cell line; assay: Antitumor activity in vivo expressed as percent of inhibition in Lewis-lung carcinoma cell line; format: functional, Mus musculus; procedure, shortened: as §1
M-5 (Mus musculus) [11] = assay: Antitumor activity in vivo expressed as percent of inhibition in M-5-ovarian carcinoma cell line
Rattus norvegicus [12] = assay: Antitumor activity in vivo expressed as percent of inhibition in Yoshida-sarcoma (rat) cell line; format: functional; procedure, shortened: as §1
P1534J = assay: Antitumor activity in vivo expressed as percent of inhibition in P1534J-lymphatic leukemia cell line; format: functional, Mus musculus
C3H [13] = assay: Antitumor activity in vivo expressed as percent of inhibition in C3H-mammary adenocarcinoma cell line; format: functional, Mus musculus; procedure, shortened: as §1
6C3HED [14] = assay: Antitumor activity in vivo expressed as percent of inhibition in 6C3HED-lymphosarcoma tumor cell line; format: functional, Mus musculus; procedure, shortened: as §1
L1210 = assay: Antitumor activity in vivo and the activity was determined as percent increase in life span determined against L1210V-lymphocytic leukemia tumor cell lines; format: functional, Mus musculus; procedure, shortened: as §2
CA-755 [15] = assay: Antitumor activity in vivo expressed as percent of inhibition in CA-755-mammary adenocarcinoma tumor cell line; format: functional, Mus musculus; procedure, shortened: as §1
B16 [16] = assay: Antitumor activity in vivo expressed as percent of inhibition in B-16-melanoma (solid) cell line; format: functional, Mus musculus; procedure, shortened: as §1
C3H [17] = assay: Antitumor activity in vivo expressed as percent of inhibition in C3H-mammary adenocarcinoma cell line; 95-100% inhibition; format: functional, Mus musculus; procedure, shortened: as §1
M109 = assay: Antitumor activity in vivo expressed as percent of inhibition in Madison-lung carcinoma cell line; 80-94% inhibition; format: functional, Mus musculus; procedure, shortened: as §1
6C3HED [18] = assay: Antitumor activity in vivo expressed as percent of inhibition in 6C3HED-lymphosarcoma tumor cell line; 95-100% inhibition; format: functional, Mus musculus; procedure, shortened: as §1
CA-755 [19] = assay: Antitumor activity in vivo expressed as percent of inhibition in CA-755-mammary adenocarcinoma tumor cell line; 95-100% inhibition; format: functional, Mus musculus; procedure, shortened: as §1
M-5 (Mus musculus) [20] = assay: Antitumor activity in vivo expressed as percent of inhibition in M-5-ovarian carcinoma cell line; 95-100% inhibition
X5563 [21] = assay: Antitumor activity in vivo expressed as percent of inhibition in X5563-plasma cell myeloma cell line; 60-79 % inhibition; format: functional, Mus musculus; procedure, shortened: as §1
P388 [22] = assay: Antitumor activity in vivo and the activity was determined as percent increase in life span determined against P388-lymphocytic leukemia tumor cell lines; 50-99 %; format: functional, Mus musculus; procedure, shortened: as §2
Colon 26 [23] = assay: Antitumor activity in vivo expressed as percent of inhibition in C-26-colon carcinoma cell line; 95-100% inhibition; format: functional, Mus musculus; procedure, shortened: as §1

Row | SMILES | IC50 (CCRF-CEM) | inhibition in vivo at 300 mg/kg [1] | further results
1 | O=C(Nc1ccc(Cl)cc1)NS(=O)(=O)c1ccc2c(c1)CCO2 | 16.1 µg/mL (≈ 45.6 µM) | 94% | 
2 | CC(=O)c1ccc(S(=O)(=O)NC(=O)Nc2ccc(Cl)cc2)cc1 | 16.9 µg/mL (≈ 47.9 µM) | 55% | 
3 | O=C(Nc1ccc(Cl)cc1)NS(=O)(=O)c1ccc2ccccc2c1 | 11.2 µg/mL (≈ 31 µM) | 100% | Ratio (Rattus norvegicus [3]): 0
4 | Cc1ccc(S(=O)(=O)NC(=O)Nc2cccc3ccccc23)cc1 | > 20 µg/mL | 0% | 
5 | Cc1cccc(S(=O)(=O)NC(=O)Nc2ccc(Cl)cc2)c1 | 4.3 µg/mL (≈ 13.2 µM) |  | inhibition in vivo at 150 mg/kg [2]: 100%
6 | Cc1ccc(S(=O)(=O)NC(=O)Nc2ccc(I)cc2)cc1 | 19.6 µg/mL (≈ 47.1 µM) |  | inhibition in vivo at 150 mg/kg [4]: 76%
7 | O=C(Nc1ccc(Cl)cc1)NS(=O)(=O)c1ccc(Cl)cc1 | 19.3 µg/mL (≈ 55.9 µM) |  | inhibition in vivo at 100 mg/kg [5]: 100%
8 | O=C(Nc1ccc(C(F)(F)F)cc1)NS(=O)(=O)c1ccccc1 | 6 µg/mL (≈ 17.4 µM) |  | inhibition in vivo at 150 mg/kg [4]: 81%
9 | Cc1ccc(S(=O)(=O)NC(=O)Nc2ccc(Cl)cc2)cc1 [LY-181984] | 8.9 µg/mL (≈ 27.4 µM) | 100% | Inhibition (B16 [6]): 79%; Inhibition (Colon 26 [7]): 94%; Inhibition (X5563 [8]): 94%; Increase in life-span (P388 [9]): <50%; Inhibition [10]: <60%; Inhibition (M-5 (Mus musculus) [11]): 100%; Inhibition (Rattus norvegicus [12]): 79%; Inhibition (P1534J): 100%; Inhibition (C3H [13]): 94%; Inhibition (6C3HED [14]): 100%; Increase in life-span (L1210): <50%; Inhibition (CA-755 [15]): 100%
10 | O=C(Nc1ccc(Cl)cc1)NS(=O)(=O)c1ccc2c(c1)CCC2 [SULOFENUR] | 11.2 µg/mL (≈ 31.9 µM) | 100% | Inhibition (B16 [16]): <60%; Inhibition (C3H [17]): 100%; Inhibition (M109): 94%; Inhibition (6C3HED [18]): 100%; Inhibition (CA-755 [19]): 100%; Inhibition [10]: <60%; Inhibition (M-5 (Mus musculus) [20]): 100%; Inhibition (X5563 [21]): 79%; Ratio (Rattus norvegicus [3]): 0; Increase in life-span (P388 [22]): 99%; Inhibition (Colon 26 [23]): 100%

Second part, led by results:

Row | IC50 (CCRF-CEM) | SMILES | inhibition in vivo at 300 mg/kg [1] | further results
11 | 1.5 µg/mL (≈ 4.35 µM) | O=C(Nc1ccc(Cl)c(Cl)c1)NS(=O)(=O)c1ccccc1 |  | inhibition in vivo at 150 mg/kg [2]: 100%
12 | > 20 µg/mL | Cc1ccc(S(=O)(=O)NC(=O)Nc2ccccn2)cc1 | 2% | 
13 | 16 µg/mL (≈ 42.9 µM) | Cc1ccc(S(=O)(=O)NC(=O)Nc2cc(Cl)c(Cl)cc2C)cc1 | 15% | 
14 | 3.8 µg/mL (≈ 12.2 µM) | O=C(Nc1ccc(Cl)cc1)NS(=O)(=O)c1ccccc1 |  | inhibition in vivo at 150 mg/kg [2]: 100%
15 | 14.2 µg/mL (≈ 37.4 µM) | O=C(Nc1ccc(Cl)cc1)NS(=O)(=O)c1ccc(Cl)c(Cl)c1 |  | inhibition in vivo at 150 mg/kg [2]: 100%
16 | 28 µg/mL (≈ 82.3 µM) | Cc1ccc(S(=O)(=O)NC(=O)Nc2ccc3ccccc3c2)cc1 | 5% | 
17 | 15.3 µg/mL (≈ 45.5 µM) | COc1ccc(NC(=O)NS(=O)(=O)c2ccc(OC)cc2)cc1 | 16% | 
18 | 15.8 µg/mL (≈ 42.7 µM) | Cc1ccc(S(=O)(=O)NC(=O)Nc2ccc(Cl)c([N+](=O)[O-])c2)cc1 | 30% | 
19 | > 20 µg/mL | Cc1ccc(S(=O)(=O)NC(=O)Nc2ccc(Oc3ccccc3)cc2)cc1 | 0% | 
20 | 6.3 µg/mL (≈ 19.2 µM) | O=C(Nc1ccc(Cl)cc1)NS(=O)(=O)c1ccc(F)cc1 |  | inhibition in vivo at 150 mg/kg [4]: 79%
21 | 5.8 µg/mL (≈ 15.3 µM) | O=C(Nc1ccc(C(F)(F)F)cc1)NS(=O)(=O)c1ccc(Cl)cc1 |  | inhibition in vivo at 150 mg/kg [4]: 94%; Ratio (Rattus norvegicus [3]): 0
22 | 5.8 µg/mL (≈ 16.1 µM) | Cc1ccc(S(=O)(=O)NC(=O)Nc2ccc(Cl)c(Cl)c2)cc1 | 100% | 
23 | 7.1 µg/mL (≈ 22.8 µM) | O=C(Nc1ccc(Cl)cc1)NS(=O)(=O)c1cccnc1 | 3% | 
24 | 12.6 µg/mL (≈ 37 µM) | COc1ccc(S(=O)(=O)NC(=O)Nc2ccc(Cl)cc2)cc1 |  | inhibition in vivo at 150 mg/kg [2]: 100%
25 | > 20 µg/mL | Cc1ccc(S(=O)(=O)NC(=O)NC2CCCCC2)cc1 [GLYCYCLAMIDE] | 56% | 
